# Laboratory results reported in PMC4495880 (Biochemical pharmacology, 2010).
# Like-named read-outs stand apart in the source and are kept apart here.
# Key:
# [1] = Proteolysis bioassay: inactivation of BNP by human kidney membranes; assay type: in vitro ADME; conditions: 40 μg human kidney membranes, 45 min, 37°C; cGMP bioassay; mean, N = 8
# Outline: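 Rat BNP_1-32 incubated 45 min at 37°C with 40 μg crude human kidney membranes (diluted to 2 mg/ml in 50 mM Tris-HCl pH 7.5, 20% glycerol, 50 mM NaF). Stopped with 0.5 N perchloric acid, boiled 10 min, neutralised. Residual activity was read as cGMP (RIA) in serum-starved HEK293 cells expressing rat (1 min) or human (3 min) GC-A, with 1 mM IBMX. Remaining peptide was fitted to an untreated-peptide standard curve and expressed as % of peptide-only. Mean ± SEM, N = 8.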
# [2] = Protease inhibitors blocking BNP inactivation by human kidney membranes; assay type: biochemical; conditions: for effect of inhibitor on inactivation of rat BNP1-32 by human kidney membranes: 45 min, N = 8; for effect on BNP inactivation: human membranes, data not shown
# [3] = cited from earlier work
# [4] = Proteolysis bioassay: inactivation of BNP by rat kidney membranes; assay type: in vitro ADME; conditions: 40 μg rat kidney membranes, 45 min, 37°C; cGMP bioassay; mean, N = 4
# Outline: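 Human BNP_1-32 exposed to 40 μg crude rat kidney membranes (Tris-HCl pH 7.5/glycerol/NaF buffer, 2 mg/ml) for 45 min at 37°C. Perchloric acid stop, 10 min boil, NaOH neutralisation. Aliquot in DMEM, 25 mM HEPES pH 7.4, 1 mM IBMX applied to HEK293 cells stably expressing GC-A (rat receptor 1 min, human 3 min). cGMP by radioimmunoassay; peptide left derived from standard curve, % of starting peptide-only value. Mean ± SEM, N = 4.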
# [5] = system: recombinant human meprin A and NEP; assay type: in vitro ADME
# [6] = Protease inhibitors blocking BNP inactivation by rat kidney membranes; assay type: biochemical; conditions: 40 μg rat kidney membranes, 45 min; cGMP bioassay; N = 8
# [7] = 40 μg human kidney membranes, 37°C, cGMP bioassay
molecule,measurement,setting,value
"Rat B-type natriuretic peptide 1–32 (SQDSAFRIQERLRNSKMAHSSSCFGQKIDRIG; Brain natriuretic peptide 45; UniProt P13205 77-108, looked up, fragment) [rat BNP1-32]",bioactivity lost,[1],More than 75%
CC(C)C[C@H](NP(=O)(O)O[C@@H]1O[C@@H](C)[C@H](O)[C@@H](O)[C@H]1O)C(=O)N[C@@H](Cc1c[nH]c2ccccc12)C(=O)O [phosphoramidon],effect of inhibitor on inactivation of rat BNP1-32 by human kidney membranes,[2]; [7],blocked a portion of the activity loss
aprotinin,effect on BNP inactivation,[2],neither had an effect
human B-type natriuretic peptide [human BNP1-32],half-life,[3],~ 20 min
same,initial bioactivity lost,[4],48%
same,additional loss of activity on longer incubation with purified enzymes,[5],did not result in any additional loss
same,additional loss of activity on sequential addition of the enzymes,[5],did not result in any additional loss
O=S(=O)(F)Cc1ccccc1 [PMSF],effect on BNP inactivation,[2],neither had an effect
Atrial natriuretic peptide [ANP],half-life,[3],~ 2 min
"CNP: natriuretic peptide, best substrate for NEP",half-life,[3]; in vivo,~ 2 min
CC(=O)N[C@@H](CC(C)C)C(=O)N[C@@H](CC(C)C)C(=O)N[C@H](C=O)CCCNC(=N)N [leupeptin],effect of inhibitor on inactivation of rat BNP1-32 by rat kidney membranes,[6],had no effect
same,effect of inhibitor on inactivation of human BNP1-32 by human kidney membranes,"[2]; 40 μg human kidney membranes, 20 min, 37°C, cGMP bioassay",completely blocked activity losses
same,effect of inhibitor on inactivation of rat BNP1-32 by human kidney membranes,[2]; [7],blocked a portion of the activity loss
